For one series, the system named is MDA-MB-231. The series is described as follows: Antiproliferative activity against human MDA-MB-231 cells at 1 to 10 uM after 24 to 48 hrs by MTT assay. The class given is functional.
The subject of another series is MCF7. The series is described as follows: Antiproliferative activity against human MCF7 cells at 1 to 10 uM after 24 to 48 hrs by MTT assay. The class given is functional. Background: Formazan colour is commonly taken as a measure of viable cells.
Series [1] relates to HT-29. Description: Induction of apoptosis in human HT-29 cells assessed as sub-diploid DNA content at 1 uM after 96 hrs by FACS relative to control. Format: functional. In short, it runs like this:
(§1)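 Panc-1 and HT-29 cells (RPMI-1640) or foreskin fibroblasts (DMEM), 10% FCS, 37 °C, were compound-treated. Supernatants were pooled with PBS-washed, trypsinised cells, then lysed in hypotonic 0.1% sodium citrate / 0.1% Triton X-100 with 50 µg/mL propidium iodide. Flow cytometry scored the sub-diploid nuclear fraction as apoptotic, relative to untreated controls. Means of three independent experiments.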

The subject of series [2] is HT-29. Description: Cytotoxicity against human HT-29 cells assessed as viable cells at 1 uM after 120 hrs by trypan blue exclusion assay relative to control. Particulars: HT-29, 120 h, read-out: Activity. The class given is functional. The essentials: (§2)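 Panc-1 and HT-29 cells were grown in RPMI-1640, and foreskin fibroblasts in DMEM, each with 10% FCS plus penicillin/streptomycin at 37 °C and 5% CO2. Cells were exposed to compound (0.01–10 µM range) for up to 120 h, harvested and stained with Trypan blue. Unstained cells were counted in a Neubauer chamber relative to untreated controls (100%). Means of three independent experiments ± SD.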

Another series relates to HFF. The series is described as follows: Induction of apoptosis in HFF cells assessed as sub-diploid DNA content at 1 uM after 120 hrs by FACS relative to control. The class given is cell-based. The conditions noted are these: human. In short, it runs like this: as §1
For orientation: A flow cytometer gives signals particle by particle.

The nature of series [3]: Cytotoxicity against HFF cells assessed as viable cells at 1 uM after 120 hrs by trypan blue exclusion assay relative to control. Particulars: human, read-out: Activity. Format: cell-based. The essentials: as §2
For series [4], the system named is HT-29. Description: Induction of apoptosis in human HT-29 cells assessed as sub-diploid DNA content at 1 uM after 120 hrs by FACS relative to control. The class given is functional. The essentials: as §1
The test system of series [5] is PANC-1. Description: Induction of apoptosis in human PANC1 cells assessed as sub-diploid DNA content at 1 uM after 120 hrs by FACS relative to control. Format: functional. The essentials: as §1
In series [6] the test system is PANC-1. The series is described as follows: Induction of apoptosis in human PANC1 cells assessed as sub-diploid DNA content at 1 uM after 96 hrs by FACS relative to control. The class given is functional. The essentials: as §1
The subject of series [7] is PANC-1. Description: Cytotoxicity against human PANC1 cells assessed as viable cells at 1 uM after 120 hrs by trypan blue exclusion assay relative to control. The class given is functional. Particulars: PANC-1, 120 h, read-out: Activity. In short, it runs like this: as §2
Series [8] has as its system HT-29. Description: Cytotoxicity against human HT-29 cells up to 10 uM by trypan blue exclusion assay. Format: functional, cell-based. The essentials: (§3)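 Cells grown in RPMI-1640 with 10% FCS, penicillin and streptomycin at 37 °C, 5% CO2. Exposed to 0.01–10 µM for up to 120 h (24–120 h time course). Harvested, stained with Trypan blue, and unstained cells counted in a Neubauer chamber. Counts expressed relative to untreated controls (100%). Means of three independent experiments.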

The test system of series [9] is PANC-1. Description: Cytotoxicity against human PANC1 cells up to 10 uM by trypan blue exclusion assay. The class given is functional, cell-based. In short, it runs like this: as §3
Series [10] is described as follows: Cytotoxicity against HFF cells assessed as viable cells at 1 uM after 48 hrs by trypan blue exclusion assay relative to control. Particulars: human, read-out: Activity. Format: cell-based. In short, it runs like this:
as §2

For series [11], the system named is PANC-1. Description: Cytotoxicity against human PANC1 cells assessed as viable cells at 1 uM after 48 hrs by trypan blue exclusion assay relative to control. The class given is functional. Particulars: PANC-1, 48 h, read-out: Activity. In short, it runs like this: as §2
Series [12] concerns HT-29. Description: Cytotoxicity against human HT-29 cells assessed as viable cells at 1 uM after 48 hrs by trypan blue exclusion assay relative to control. The class given is functional. Particulars: HT-29, 48 h, read-out: Activity. The essentials: as §2
The test system of series [13] is PANC-1. The series is described as follows: Induction of apoptosis in human PANC1 cells assessed as sub-diploid DNA content at 0.1 uM by FACS. Format: functional, cell-based. The essentials:
as §1

The source made the active and inactive calls. The rule behind the calls is not given here.

With `CC1=C(CO)C2=C(C)C3(CC3)[C@@](C)(O)C(=O)C2=C1` [IROFULVEN], the Activity in the series with MDA-MB-231 and with MCF7 was 70% in each case.
For `CC/C=C\C/C=C\C/C=C\C/C=C\C/C=C\C/C=C\CCC(=O)O[C@@H]1C2=C(C)C3(CC3)[C@@](C)(O)C(=O)C2=CC1(C)C` [DOCOSAHEXAENOYL ILLUDIN M], the Activity in the series with HT-29 [1] is <10%; with HFF it was 4.4%; in the series on HT-29 [4], 1.9%; in the series with PANC-1 [5] it was 2.6%; in the series on PANC-1 [6], <10%. Also, the results for the viability at 1 µM with HT-29 [2] and in the series with PANC-1 [7] were 111% and 103%, respectively. In [3], the viability at 120 h, 1 µM stood at 80%.
Consider `CC1=C2C(=CC(C)(C)[C@@H]2OC(=O)CCCc2ccc(N(CCCl)CCCl)cc2)C(=O)[C@](C)(O)C12CC2`, for which the Activity is on record as <10% in the series on HT-29 [1]; 9.5% in the series on HFF; 6% with HT-29 [4]; 36.8% in the series on PANC-1 [5]; <10% with PANC-1 [6]. Also, the viability at 1 µM in the series on HT-29 [2] was found to be 42.7%; with PANC-1 [7], 20%. Also, the viability at 120 h, 1 µM in [3] was found to be 47.5%.
For `CC1=C2C(=CC(C)(C)[C@@H]2OC(=O)c2ccc(-c3ccc(C(=O)O[C@@H]4C5=C(C)C6(CC6)[C@@](C)(O)C(=O)C5=CC4(C)C)cn3)nc2)C(=O)[C@](C)(O)C12CC2`, the Activity with HFF was 14.3%. In addition, the viability at 120 h, 1 µM in series [3] stood at 47.8%. In addition, the result in the series on HT-29 [8] and in the series on PANC-1 [9] was Active. In series [10], the viability at 48 h, 1 µM amounted to 62%.
Regarding `CC1=C2C(=CC(C)(C)[C@@H]2O)C(=O)[C@](C)(O)C12CC2` [ILLUDIN M], the viability at 1 µM is 3.8% in the series on HT-29 [2], 42% in the series with PANC-1 [11], 26% in the series with HT-29 [12] and 12.3% in the series on PANC-1 [7]. Moreover, the Activity with HFF was determined as 88.9%; with HT-29 [4], 47.9%; with PANC-1 [5], 86%. The viability at 120 h, 1 µM in [3] was determined as 28.1%. The result in the series on PANC-1 [13] was Active. Further, in [10], the viability at 48 h, 1 µM was determined as 39%.
For `CC1=C2C(=CC(C)(C)[C@@H]2OC(=O)C2C3CCC(O3)C2C(=O)O[C@@H]2C3=C(C)C4(CC4)[C@@](C)(O)C(=O)C3=CC2(C)C)C(=O)[C@](C)(O)C12CC2` (stereo partly drawn) [BIS(ILLUDINYL M) ENDOTHALLATE], the viability at 1 µM came out at 3% with HT-29 [2], 33% in the series on PANC-1 [11], 26% in the series with HT-29 [12] and 6.4% with PANC-1 [7]. In addition, the Activity with HFF amounted to 33.1%; in the series on HT-29 [4] it was 52.9%; with PANC-1 [5] it was 74%. Also, the viability at 120 h, 1 µM in series [3] was found to be 49.3%. In addition, the result with HT-29 [8] and in the series on PANC-1 [9] was Active.

The record behind these values is ChEMBL document CHEMBL1144153, “Conjugates of the fungal cytotoxin illudin M with improved tumour specificity” (Bioorg Med Chem, 2008).
